In ChEMBL document CHEMBL3352483, “Synthesis, structure-activity relationships and biological evaluation of barbigerone analogues as anti-proliferative and anti-angiogenesis agents” (Bioorg Med Chem Lett, 2014) one finds IC50, Activity and inhibition data, which are given here for 15 compounds.

Experiment [1] has as its system U-251. Put plainly: Antiproliferative activity against human U251 cells after 24 hrs by MTT assay. The experiment is classed as functional, cell-based. The note with it: U-251, 24 h. An outline of the steps:
(§1)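 MTT proliferation assay on HUVECs and on HepG2, A375, U251, B16 and HCT116 cells. Results reported as IC50.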

Experiment [2] deals with A-375. Put plainly: Antiproliferative activity against human A375 cells after 24 hrs by MTT assay. The experiment is classed as functional, cell-based. Particulars: A-375, 24 h. Put shortly: as §1
In experiment [3] the test system is HUVEC. Put plainly: Antimigratory activity in HUVEC assessed as migration into wound area at 0.5 uM after 24 hrs relative to vehicle treated control. Type of experiment: functional, Homo sapiens. An outline of the steps: (§2)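 Wound-healing assay. HUVEC monolayers scratched with a pipette, then treated with vehicle or the indicated compound concentrations. Photographs taken at 0 h and 24 h at 50×, and migration rate into the wound calculated. Mean ± SD from three independent experiments.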

Experiment [4] has as its system HUVEC. Kind of experiment: Antimigratory activity in HUVEC assessed as migration into wound area at 1 uM after 24 hrs relative to vehicle treated control. The experiment is classed as functional, Homo sapiens. Put shortly:
as §2

Experiment [5] is described as follows: Antiproliferative activity against human HCT116 cells after 24 hrs by MTT assay. The experiment is classed as functional, cell-based. The note with it: HCT-116, 24 h. An outline of the steps: as §1
The species named for experiment [6] is Danio rerio. Kind of experiment: Antiangiogenic activity in Flk-1-GFP transgenic zebrafish embryo after 24 hrs. Type of experiment: functional, organism-based. An outline of the steps: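 Zebrafish embryos exposed to compound at 1.25 or 2.5 μM, or to vehicle, for 24 h. Read-out is formation of the subintestinal vessel (SIV) basket-like structure, compared with vehicle-treated embryos.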

Experiment [7] deals with HepG2. Kind of experiment: Antiproliferative activity against human HepG2 cells after 24 hrs by MTT assay. Type of experiment: functional, cell-based. The note with it: HepG2, 24 h. Put shortly:
as §1

Experiment [8] deals with HUVEC. Kind of experiment: Antiangiogenic activity against HUVEC assessed as inhibition of capillary-like tube formation at 1 uM after 8 hrs by Matrigel assay relative to control. The experiment is classed as functional. The note with it: Homo sapiens. An outline of the steps:
(§3)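 HUVECs (1 × 10^4 cells) suspended in EBM-2 with vehicle or compound at 1.0 or 5.0 μM and plated on Matrigel. Incubated 8 h at 37 °C. Capillary networks photographed at 100× and quantified. Inhibition of tube-like structure formation expressed relative to vehicle group.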

Experiment [9] concerns B16. Kind of experiment: Antiproliferative activity against mouse B16 cells after 24 hrs by MTT assay. Type of experiment: functional, cell-based. The note with it: B16, 24 h. Put shortly:
as §1

The subject of experiment [10] is HUVEC. Kind of experiment: Antiangiogenic activity against HUVEC assessed as inhibition of capillary-like tube formation at 5 uM after 8 hrs by Matrigel assay relative to control. Type of experiment: functional. The note with it: Homo sapiens. Put shortly:
as §3

Experiment [11] deals with HUVEC. Put plainly: Antiproliferative activity against HUVEC after 24 hrs by MTT assay. Particulars: Homo sapiens. Type of experiment: functional, cell-based. Put shortly: as §1

Each structure is given as a SMILES string. A value given as a limit tells only on which side of the number the result lay.

With `COc1cc(OC)c(-c2coc3cc(OCC=C(C)C)ccc3c2=O)cc1OC`, the IC50 in experiment [1] is 3.5 µM; in experiment [2] it was 1580 nM; in experiment [5] it was 680 nM; in experiment [7] it was 280 nM; in experiment [9] it was 1.09 µM; in experiment [11] it was 3.8 µM. Further, the figures for the Activity in [3] and in experiment [4] were 35.36% and 8.45%, respectively. Also, the inhibition entry in experiment [6] was “Dose-dependent effect”. In addition, the inhibition at 1 µM in experiment [8] is 78.2%. The inhibition at 5 µM in [10] is 88.3%.
Turning to `COc1cc(OC)c(-c2coc3cc(OCc4ccccc4Cl)ccc3c2=O)cc1OC`, the IC50 in experiment [1] is more than 10 µM; in experiment [2], 2020 nM; in experiment [5], 2450 nM; in experiment [7] it was 1690 nM; in experiment [9], 4.18 µM; in [11], more than 10 µM.
For the compound `COc1cc(OC)c(-c2coc3cc(OCc4ccccc4F)ccc3c2=O)cc1OC`, the IC50 in experiment [1] was 2.89 µM; in [2], 2100 nM; in experiment [5], 2900 nM; in experiment [7] it was 1280 nM; in experiment [9] it was 1.61 µM; in experiment [11], 4.3 µM.
With `CC1(C)C=Cc2c(ccc3c(=O)c(-c4ccc(Cl)c(C(F)(F)F)c4)coc23)O1`, the IC50 in [1] is more than 10 µM; in experiment [2], more than 10000 nM; in experiment [5], more than 10000 nM; in experiment [7], more than 10000 nM; in experiment [9] it was more than 10 µM; in experiment [11], more than 10 µM.
Regarding `COc1cc(OC)c(-c2coc3cc(OCc4ccccc4)ccc3c2=O)cc1OC`, the IC50 in [1] was 6.75 µM; in [2], 1640 nM; in experiment [5], 2280 nM; in experiment [7], 1320 nM; in experiment [9], 2.33 µM; in experiment [11] it was 9.75 µM.
`COc1cc(OC)c(-c2coc3c4c(ccc3c2=O)OC(C)(C)C=C4)cc1OC`: the IC50 in [1] was found to be 4.1 µM; in experiment [2] it was 1850 nM; in experiment [5], 2360 nM; in experiment [7], 1770 nM; in experiment [9], 1.23 µM; in [11], 7.45 µM. Moreover, the Activity came to 74.26% in experiment [3] and 1.65% in experiment [4]. In addition, the inhibition result in [6] is “Dose-dependent effect”. The inhibition at 1 µM in experiment [8] turned out to be 23.7%. Further, the inhibition at 5 µM in [10] amounted to 65.4%.
For the compound `COc1cc(-c2coc3c4c(ccc3c2=O)OC(C)(C)C=C4)cc(OC)c1OC`, the IC50 in [1] is more than 10 µM; in experiment [2], more than 10000 nM; in experiment [5], more than 10000 nM; in experiment [7] it was more than 10000 nM; in [9], more than 10 µM; in experiment [11] it was more than 10 µM.
As for `CCOc1ccc(-c2coc3c4c(ccc3c2=O)OC(C)(C)C=C4)cc1`, the IC50 was more than 10 µM in experiment [1]; more than 10000 nM in [2]; more than 10000 nM in [5]; more than 10000 nM in experiment [7]; more than 10 µM in experiment [9]; more than 10 µM in experiment [11].
For `COc1cc(OC)c(-c2coc3cc(OCc4ccc([N+](=O)[O-])cc4)ccc3c2=O)cc1OC`, the 50% inhibitory concentration (IC50) in experiment [1] is 9.4 µM; in experiment [2] it was more than 10000 nM; in experiment [5], more than 10000 nM; in experiment [7] it was 2500 nM; in experiment [9] it was more than 10 µM; in experiment [11] it was more than 10 µM.
For `COc1cc(OC)c(-c2coc3cc(OCc4cccc(Br)c4)ccc3c2=O)cc1OC`, the IC50 was more than 10 µM in [1]; 1120 nM in experiment [2]; 1200 nM in [5]; 870 nM in experiment [7]; 4.4 µM in [9]; more than 10 µM in experiment [11].
`C=CCOc1ccc2c(=O)c(-c3cc(OC)c(OC)cc3OC)coc2c1`: the IC50 in experiment [1] is 5.9 µM; in experiment [2] it was 4750 nM; in experiment [5] it was 6600 nM; in [7] it was 3450 nM; in [9] it was 5.1 µM; in experiment [11], more than 10 µM.
Take `COc1cccc(-c2coc3c4c(ccc3c2=O)OC(C)(C)C=C4)c1`: the IC50 is more than 10 µM in [1]; more than 10000 nM in [2]; more than 10000 nM in [5]; more than 10000 nM in [7]; more than 10 µM in experiment [9]; more than 10 µM in experiment [11].
On to `CC1(C)C=Cc2c(ccc3c(=O)c(-c4cccc(C(F)(F)F)c4)coc23)O1`, for which the IC50 in experiment [1] was more than 10 µM; in experiment [2], more than 10000 nM; in experiment [5] it was more than 10000 nM; in experiment [7], more than 10000 nM; in experiment [9], more than 10 µM; in experiment [11], more than 10 µM.
For `CC1(C)C=Cc2c(ccc3c(=O)c(-c4ccc(C(F)(F)F)cc4)coc23)O1`, the IC50 in [1] is 5.85 µM; in [2], 7250 nM; in experiment [5], 7000 nM; in experiment [7], more than 10000 nM; in experiment [9], 1.91 µM; in experiment [11], more than 10 µM.
In the case of `COc1cccc(C(=O)Oc2ccc3c(=O)c(-c4cc(OC)c(OC)cc4OC)coc3c2)c1`, the IC50 in experiment [1] was more than 10 µM; in experiment [2], more than 10000 nM; in experiment [5], more than 10000 nM; in experiment [7] it was more than 10000 nM; in experiment [9], more than 10 µM; in experiment [11], more than 10 µM.
